According to ChEMBL document CHEMBL1129563, “Opioid antagonist activity of naltrexone-derived bivalent ligands: importance of a properly oriented molecular scaffold to guide "address" recognition at kappa opioid receptors” (J Med Chem, 1996):
pIC50, pKi: −log10 of the molar value.

Assays:
[1] = Mu opioid activity was evaluated on electrically stimulated guinea pig ileum by using morphine(M) as standard.; assay type: tissue-based
Procedure, shortened: (§1)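 Antagonism was tested on electrically stimulated guinea pig ileum (morphine, EK, DAMGO, U-50488) and mouse vas deferens (DADLE, DPDPE). Antagonist (usually 100 nM, some at 20 nM) was incubated 15 min before agonist. IC50 ratio is agonist IC50 with antagonist over control IC50 in the same preparation. Ke = [antagonist]/(IC50 ratio − 1). Three or more replicates were run. Selectivity is given as Ke ratios.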

[2] = Kappa opioid activity was evaluated on electrically stimulated guinea pig ileum by using ethylketazocine (EK) as standard.; assay type: tissue-based; procedure, shortened: as §1
[3] = biological target: Mu-type opioid receptor (Cavia porcellus) (UniProt P97266); experiment: Ke value is obtained from IC50 ratio value when compared with Opioid receptor mu 1 agonist in Guinea pig Ileum using DAMGO as radioligand; assay type: functional, tissue-based; procedure, shortened: as §1
[4] = biological target: Delta-type opioid receptor (Mus musculus) (UniProt P32300); experiment: Ke value is obtained from IC50 ratio values when compared with delta opioid agonists in MVD preparations using DADLE as radioligand; assay type: functional; procedure, shortened: as §1
[5] = Selectivity ratio between morphine and ethylketazocine potencies in GPI and MVD preparations; procedure, shortened: as §1
[6] = biological target: Kappa-type opioid receptor (Cavia porcellus) (UniProt P41144); experiment: Ke value was obtained from IC50 ratio values when compared with Opioid receptor kappa 1 agonist in Guinea pig Ileum using EK as radioligand; assay type: functional, tissue-based; procedure, shortened: as §1
[7] = tested on: Delta-type opioid receptor; experiment: Delta opioid activity on Mouse vas deference using DADLE as standard; procedure, shortened: as §1
[8] = Selectivity ratio between DADLE and ethylketazocine potencies in GPI and MVD preparations; procedure, shortened: as §1
[9] = biological target: T1, Opioid receptors; mu & delta (Homo sapiens) (UniProt P41143+P35372); experiment: Selectivity ratio between delta to that of mu opioid receptor; assay type: protein assay; procedure, shortened: as §1
[10] = biological target: T2, Opioid receptors; mu & kappa (Homo sapiens) (UniProt P41145+P35372); experiment: Selectivity ratio between kappa to that of mu opioid receptor; assay type: protein assay; procedure, shortened: as §1
[11] = biological target: T2, Opioid receptors; mu & kappa (Homo sapiens); experiment: Selectivity ratio between kappa and mu opioid receptor from guinea pig brain membrane
Procedure, shortened: (§2)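 Competition binding against radioligands in guinea pig brain membranes. μ sites used [3H]DAMGO. κ sites used [3H]EK with 1 μM DAMGO, and δ sites used [3H]DADLE with 1 μM DAMGO. Ki is the geometric mean of three replicates. Selectivity is given as δ/μ and κ/μ Ki ratios.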

[12] = biological target: T3, Kappa-type opioid receptor (Cavia porcellus, UniProt P41144); experiment: Binding affinity against Opioid receptor kappa 1 in Guinea pig brain membranes; assay type: cell membranes, Membrane; procedure, shortened: as §2
[13] = biological target: T1, Opioid receptors; mu & delta (Homo sapiens); experiment: Selectivity ratio between delta and mu opioid receptor from guinea pig brain membrane; procedure, shortened: as §2
Mu-type opioid receptor [14] = biological target: T4, Mu-type opioid receptor (Cavia porcellus, UniProt P97266); experiment: Opioid receptor mu 1 antagonistic activity in guinea pig ileum; assay type: functional, tissue-based; procedure, shortened: as §1
[15] = biological target: Delta-type opioid receptor (Homo sapiens) (UniProt P41143); experiment: Selectivity ratio between Ke value to that of DAMGO (using DADLE as agonist; delta agonist/DAMGO); assay type: functional
Procedure, shortened: (§3)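 Ke values came from IC50 ratios (n ≥ 3) in GPI and MVD, with antagonist preincubated 15 min. Ke = [antagonist]/(IC50 ratio − 1). The reported ratio is Ke against a κ agonist (EK, U-50488) or δ agonist (DADLE, DPDPE) divided by Ke against DAMGO.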

[16] = biological target: Kappa-type opioid receptor (Homo sapiens) (UniProt P41145); experiment: Selectivity ratio between Ke value to that of DAMGO (using EK as agonist; k agonist/DAMGO); assay type: functional; procedure, shortened: as §3
[17] = biological target: Delta-type opioid receptor (Homo sapiens) (UniProt P41143); experiment: Ke value was obtained from IC50 ratio value when compared with delta opioid agonist in […] using DPDPE as radioligand; assay type: functional, tissue-based; settings: target entry is the homologue from another species
Mus musculus [18] = experiment: Antagonistic activity after subcutaneous administration (6.2 umol/kg) with a peak time of 30 mins in mice (using morphine as agonist, mu selective); assay type: functional; settings: sc, 0.5 h
Procedure, shortened: (§4)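 Tail-flick test in Swiss Webster mice. The antagonist was given sc at 6.2 μmol/kg, timed so its 30 min peak fell at the centre of the observation period. Morphine and U-50488 were given sc (μmol/kg) and DPDPE icv (nmol/mouse). Agonist ED50 was found in control and treated mice and expressed as the treated/control ED50 ratio.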

[19] = Ratio of antagonistic activity of treated/control; antinociceptive effect of U-50488 opioid agonist in Mice; assay type: functional; procedure, shortened: as §4
[20] = biological target: Kappa-type opioid receptor (Cavia porcellus) (UniProt P41144); experiment: Ke value was obtained from IC50 ratio value when compared with kappa opioid agonist in Guinea pig Ileum using EK as radioligand; assay type: functional, tissue-based; procedure, shortened: as §1
Mus musculus [21] = experiment: Antagonistic activity after subcutaneous administration (6.2 umol/kg) with a peak time of 30 mins in mice (using U-50488 as agonist, kappa selective); assay type: functional; settings: sc, 0.5 h; procedure, shortened: as §4
Mu-type opioid receptor [22] = biological target: T4, Mu-type opioid receptor; experiment: Binding affinity against Opioid receptor mu 1 in Guinea pig brain membranes; assay type: cell membranes, Membrane; procedure, shortened: as §2
[23] = biological target: Kappa-type opioid receptor (Homo sapiens) (UniProt P41145); experiment: Selectivity ratio between Ke value to that of DAMGO (using U-50488 as agonist; k agonist/DAMGO); assay type: functional; procedure, shortened: as §3
[24] = biological target: Mu-type opioid receptor (Cavia porcellus) (UniProt P97266); experiment: Ke value was obtained from IC50 ratio value when compared with Opioid receptor mu 1 agonist in Guinea pig Ileum using DAMGO as radioligand; assay type: functional, tissue-based; procedure, shortened: as §1
[25] = biological target: Delta-type opioid receptor (Mus musculus) (UniProt P32300); experiment: Ke value was obtained from IC50 ratio value when compared with delta opioid agonist in MVD preparations using DADLE as radioligand; assay type: functional; procedure, shortened: as §1
[26] = Ratio of antagonistic activity treated/control in Mice; antinociceptive effect of morphine opioid agonist in Mice; assay type: functional; procedure, shortened: as §4
[27] = biological target: Delta-type opioid receptor (Homo sapiens) (UniProt P41143); experiment: Selectivity ratio between Ke value to that of DAMGO (using DPDPE as agonist; delta agonist/DAMGO); assay type: functional; procedure, shortened: as §3
[28] = biological target: T3, Kappa-type opioid receptor; experiment: Binding affinity against Kappa Opioid receptor in Guinea pig brain membranes; assay type: cell membranes, Membrane; procedure, shortened: as §2
Mus musculus [29] = experiment: Antagonistic activity after […] with a peak time of 30 mins in mice (using DPDPE as agonist, delta selective); assay type: functional; procedure, shortened: as §4
[30] = biological target: Kappa-type opioid receptor (Cavia porcellus) (UniProt P41144); experiment: Ke value was obtained from IC50 ratio value when compared with Opioid receptor kappa 1 agonist in Guinea pig Ileum using U-50488 as radioligand; assay type: functional, tissue-based; procedure, shortened: as §1
[31] = Ratio of antagonistic activity of treated/control; antinociceptive effect of DPDPE opioid agonist in Mice; assay type: functional; procedure, shortened: as §4

T4 sequence (P97266 whole entry): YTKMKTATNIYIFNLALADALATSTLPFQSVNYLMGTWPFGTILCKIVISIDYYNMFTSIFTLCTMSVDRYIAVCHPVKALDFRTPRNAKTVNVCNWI
Sequence of Mu-type opioid receptor (Cavia porcellus) (P97266 whole entry): as above
Sequence of Delta-type opioid receptor (Mus musculus) (P32300 whole entry): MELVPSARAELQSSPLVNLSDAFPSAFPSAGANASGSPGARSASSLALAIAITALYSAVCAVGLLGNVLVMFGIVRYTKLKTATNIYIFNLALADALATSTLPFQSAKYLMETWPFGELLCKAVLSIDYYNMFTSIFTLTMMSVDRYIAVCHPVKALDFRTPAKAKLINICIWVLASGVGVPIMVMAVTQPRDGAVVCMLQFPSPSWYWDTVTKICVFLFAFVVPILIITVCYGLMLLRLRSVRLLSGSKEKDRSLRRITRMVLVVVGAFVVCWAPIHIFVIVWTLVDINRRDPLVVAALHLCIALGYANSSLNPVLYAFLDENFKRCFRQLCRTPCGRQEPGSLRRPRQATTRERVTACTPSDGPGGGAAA
T1 sequence (P35372 whole entry, looked up): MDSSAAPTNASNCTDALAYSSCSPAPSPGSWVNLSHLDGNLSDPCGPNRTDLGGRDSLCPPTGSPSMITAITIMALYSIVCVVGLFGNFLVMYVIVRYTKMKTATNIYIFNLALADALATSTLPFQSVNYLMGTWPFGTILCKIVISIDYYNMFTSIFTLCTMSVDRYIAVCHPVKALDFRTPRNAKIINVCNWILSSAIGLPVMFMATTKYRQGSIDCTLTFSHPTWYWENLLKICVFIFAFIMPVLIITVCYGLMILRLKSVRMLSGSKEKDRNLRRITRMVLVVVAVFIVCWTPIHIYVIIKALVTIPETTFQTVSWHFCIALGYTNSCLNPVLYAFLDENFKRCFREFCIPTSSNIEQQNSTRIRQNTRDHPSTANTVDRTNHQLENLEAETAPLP
T1 sequence (P41143 whole entry, looked up): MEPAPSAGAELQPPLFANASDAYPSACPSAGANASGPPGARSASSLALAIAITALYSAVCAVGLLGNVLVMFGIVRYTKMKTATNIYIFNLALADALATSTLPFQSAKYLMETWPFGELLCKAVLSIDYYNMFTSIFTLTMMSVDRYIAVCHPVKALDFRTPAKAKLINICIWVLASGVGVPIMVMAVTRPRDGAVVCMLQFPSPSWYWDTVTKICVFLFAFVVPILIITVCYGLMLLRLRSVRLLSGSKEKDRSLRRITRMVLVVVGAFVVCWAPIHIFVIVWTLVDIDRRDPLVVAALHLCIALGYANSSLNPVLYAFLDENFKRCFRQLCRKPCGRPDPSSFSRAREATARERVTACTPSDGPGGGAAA
T2 sequence (P35372 whole entry, looked up): as the sequence (P35372 whole entry, looked up) above
T2 sequence (P41145 whole entry, looked up): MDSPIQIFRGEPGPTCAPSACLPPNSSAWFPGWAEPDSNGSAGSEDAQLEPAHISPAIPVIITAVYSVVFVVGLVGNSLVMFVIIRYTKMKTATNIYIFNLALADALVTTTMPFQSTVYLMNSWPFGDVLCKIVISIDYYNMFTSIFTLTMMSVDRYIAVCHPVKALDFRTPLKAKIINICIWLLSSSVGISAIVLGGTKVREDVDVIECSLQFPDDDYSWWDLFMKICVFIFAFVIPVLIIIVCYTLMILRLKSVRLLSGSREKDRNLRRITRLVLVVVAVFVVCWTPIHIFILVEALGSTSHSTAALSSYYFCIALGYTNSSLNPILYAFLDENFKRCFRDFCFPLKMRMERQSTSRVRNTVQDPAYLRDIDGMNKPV
Sequence of Kappa-type opioid receptor (Cavia porcellus) (P41144 whole entry): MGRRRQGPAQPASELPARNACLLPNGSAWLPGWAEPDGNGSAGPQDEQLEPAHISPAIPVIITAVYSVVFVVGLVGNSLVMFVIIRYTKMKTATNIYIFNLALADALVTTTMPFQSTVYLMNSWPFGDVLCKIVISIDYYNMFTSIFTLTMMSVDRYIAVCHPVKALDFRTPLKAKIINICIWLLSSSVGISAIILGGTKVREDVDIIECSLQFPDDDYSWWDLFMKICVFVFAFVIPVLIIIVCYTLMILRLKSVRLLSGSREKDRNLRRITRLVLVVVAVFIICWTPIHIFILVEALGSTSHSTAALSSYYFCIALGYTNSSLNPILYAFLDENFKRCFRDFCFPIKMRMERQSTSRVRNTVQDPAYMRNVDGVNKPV
Sequence of Delta-type opioid receptor (Homo sapiens) (P41143 whole entry): as the sequence (P41143 whole entry, looked up) above
Sequence of Kappa-type opioid receptor (Homo sapiens) (P41145 whole entry): as the sequence (P41145 whole entry, looked up) above
T3 sequence (P41144 whole entry): as the sequence (P41144 whole entry) above

Which IC50 ratio [1] does the source give for N#C[C@@]1(N)CC[C@@]2(O)[C@H]3Cc4ccc(O)c5c4C2(CCN3CC2CC2)[C@H]1O5 here?
Its IC50 ratio is 79.

And the IC50 ratio [2]?
Its IC50 ratio is 17.5.

What about the Ke [3] of the same compound?
Its Ke is 1.3 nM.

What about the Ke [4] of the same compound?
The Ke was 67 nM.

What about the Ke ratio [5] of the same compound?
The Ke ratio was 4.7.

And the Ke [6]?
Its Ke is 6 nM.

And the IC50 ratio [7]?
Its IC50 ratio is 2.5.

And the Ke ratio [8]?
The Ke ratio was 52.

For N[C@]1(C(=O)O)CC[C@@]2(O)[C@H]3Cc4ccc(O)c5c4C2(CCN3CC2CC2)[C@H]1O5, which IC50 ratio [1] is on record?
The IC50 ratio was 154.

And the Ke selectivity ratio [9]?
The Ke selectivity ratio was 214.

And the IC50 ratio [2]?
Its IC50 ratio is 6.2.

What about the Ke selectivity ratio [10] of the same compound?
Its Ke selectivity ratio is 30.

What about the Ke [3] of the same compound?
Its Ke is 0.65 nM.

And the Ke [4]?
The Ke was 139 nM.

And the Ke [6]?
The Ke was 19 nM.

And the IC50 ratio [7]?
The IC50 ratio was 1.7.

With N[C@@]1(C2=NC(=O)[C@@]3(CC[C@@]4(O)[C@H]5Cc6ccc(O)c7c6C4(CCN5CC4CC4)[C@H]3O7)N2)CC[C@@]2(O)[C@H]3Cc4ccc(O)c5c4C2(CCN3CC2CC2)[C@H]1O5 as the compound, how does the IC50 ratio [1] read?
The IC50 ratio was 11.8.

And the IC50 ratio [2]?
The IC50 ratio was 1.1.

And the Ke ratio [11]?
The Ke ratio was 5.

What about the Ke [3] of the same compound?
Its Ke is 0.46 nM.

And the IC50 ratio [7]?
Its IC50 ratio is 0.87.

What about the pKi [12] of the same compound?
Its pKi is 8.24.

And the Ke ratio [13]?
Its Ke ratio is 151.

With O=C1NC(=O)[C@@]2(CC[C@@]3(O)[C@H]4Cc5ccc(O)c6c5[C@@]3(CCN4CC3CC3)[C@H]2O6)N1 as the compound, how does the pIC50 (Mu-type opioid receptor [14]) read?
The pIC50 was 7.15.

What does the source list for NC(=O)[C@]1(N)CC[C@@]2(O)[C@H]3Cc4ccc(O)c5c4C2(CCN3CC2CC2)[C@H]1O5?
IC50 ratio [1]: 11.2; IC50 ratio [2]: 3.3; Ke ratio [10]: 4.5; Ke [3]: 9.8 nM; Ke [6]: 44 nM; IC50 ratio [7]: 0.89

For NC1=NC([C@]2(N)CC[C@@]3(O)[C@H]4Cc5ccc(O)c6c5C3(CCN4CC3CC3)[C@H]2O6)=N[C@]12CC[C@@]1(O)[C@H]3Cc4ccc(O)c5c4C1(CCN3CC1CC1)[C@H]2O5, which IC50 ratio [1] is on record?
Its IC50 ratio is 65.

And the Ke ratio [9]?
Its Ke ratio is 184.

And the IC50 ratio [2]?
The IC50 ratio was 9.1.

What about the Ke ratio [15] of the same compound?
Its Ke ratio is 814.

And the Ke ratio [11]?
Its Ke ratio is 90.

And the Ke ratio [16]?
The Ke ratio was 171.

What about the Ke ratio [10] of the same compound?
The Ke ratio was 40.

What about the Ke [17] of the same compound?
The Ke was 66 nM.

And the ED50 (Mus musculus [18])?
The ED50 was 68.7 µmol/kg.

What about the ED50 ratio [19] of the same compound?
Its ED50 ratio is 0.72.

And the Ke [20]?
Its Ke is 12 nM.

And the ED50 (Mus musculus [21])?
Its ED50 is 25.6 µmol/kg.

What about the pKi (Mu-type opioid receptor [22]) of the same compound?
Its pKi is 9.01.

What about the Ke ratio [23] of the same compound?
The Ke ratio was 67.

What about the Ke [24] of the same compound?
Its Ke is 0.07 nM.

And the Ke [25]?
Its Ke is 57 nM.

What about the ED50 ratio [26] of the same compound?
The ED50 ratio was 4.

What about the Ke ratio [27] of the same compound?
The Ke ratio was 943.

What about the IC50 ratio [7] of the same compound?
The IC50 ratio was 2.8.

What about the pKi [28] of the same compound?
The pKi was 7.06.

And the ED50 (Mus musculus [29])?
Its ED50 is 16 nM mouse-1.

What about the Ke ratio [13] of the same compound?
The Ke ratio was 187.

And the Ke [30]?
Its Ke is 4.7 nM.

And the ED50 ratio [31]?
Its ED50 ratio is 0.66.

What does the source list for N[C@@]1(C(=O)O)CC[C@@]2(O)[C@H]3Cc4ccc(O)c5c4C2(CCN3CC2CC2)[C@H]1O5?
IC50 ratio [1]: 4.8; IC50 ratio [2]: 1.9; Ke [3]: 27 nM; Ke [6]: 10 nM; IC50 ratio [7]: 1.1

What does the source list for CC(=O)NC1=NC([C@]2(NC(C)=O)CC[C@@]3(O)[C@H]4Cc5ccc(O)c6c5C3(CCN4CC3CC3)[C@H]2O6)=N[C@]12CC[C@@]1(O)[C@H]3Cc4ccc(O)c5c4C1(CCN3CC1CC1)[C@H]2O5?
IC50 ratio [1]: 11.7; IC50 ratio [2]: 3.3; Ke [3]: 1.9 nM; Ke ratio [5]: 23; Ke [6]: 44 nM; IC50 ratio [7]: 1.4

With N=C(N)[C@]1(N)CC[C@@]2(O)[C@H]3Cc4ccc(O)c5c4[C@@]2(CCN3CC2CC2)[C@H]1O5 as the compound, how does the pIC50 (Mu-type opioid receptor [14]) read?
Its pIC50 is 7.74.
